Experimental data reported in ChEMBL document CHEMBL1811909, “Synthesis and antiproliferative activity of novel 2-aryl-4-benzoyl-imidazole derivatives targeting tubulin polymerization” (Bioorg Med Chem, 2011).
Active and inactive are the calls of the source. No cut-off for these calls is given here.

Key:
Bos taurus [1] = organism: Bos taurus; experiment: Inhibition of bovine brain tubulin polymerization after 15 mins by spectrophotometric analysis
How it was run: (§1)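 Bovine brain tubulin (>97% pure, 0.4 mg per assay) mixed with compound at 5, 10 or 20 µM, with 5% DMSO as vehicle control. Buffer: 80 mM PIPES, 2.0 mM MgCl2, 0.5 mM EGTA, 1 mM GTP, pH 6.9. Polymerization followed at 37 °C as absorbance at 340 nm, read every minute for 15 min.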

A-375 = experiment: Antiproliferative activity against human A375 cells after 48 hrs by sulforhodamine B assay; assay type: functional, cell-based; conditions: A-375, 48 h
LNCaP = experiment: Antiproliferative activity against human LNCAP cells after 96 hrs by sulforhodamine B assay; assay type: functional, cell-based
PC-3 [2] = experiment: Antiproliferative activity against human PC3 cells after 96 hrs by sulforhodamine B assay; assay type: functional, cell-based; conditions: PC-3, 96 h
PPC-1 = experiment: Antiproliferative activity against human PPC1 cells after 96 hrs by sulforhodamine B assay; assay type: functional, cell-based; conditions: PPC-1, 96 h
DU-145 [3] = experiment: Antiproliferative activity against human DU145 cells after 96 hrs by sulforhodamine B assay; assay type: functional, cell-based; conditions: DU-145, 96 h
[4] = Antiproliferative activity against human WM164 cells after 48 hrs by sulforhodamine B assay; assay type: functional, cell-based; conditions: WM164, 48 h
DU-145 [5] = experiment: Antiproliferative activity against human paclitaxel-resistant DU145 cells by sulforhodamine B assay; assay type: functional, cell-based
How it was run: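 Prostate cancer cells grown in RPMI 1640 with 10% FBS at 37 °C, 5% CO2. Seeded at 1000–5000 cells/well depending on growth rate and exposed to a concentration series for 96 h, in three to five replicates. Cells fixed with 10% TCA and stained with 0.4% SRB, absorbance read at 540 nm.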

Liver microsomes [6] = experiment: Metabolic stability of the compound in human liver microsomes at […] up to 90 mins by LC-MS analysis; assay type: ADME, Microsome
How it was run: (§2)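 Aliquots were drawn at 5, 10, 20, 30, 60 and 90 min and quenched in acetonitrile containing internal standard. After centrifugation, supernatants were measured by LC-MS/MS to follow parent loss and derive half-life.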

PC-3 [7] = experiment: Antiproliferative activity against human PC3 cells by sulforhodamine B assay; assay type: functional, cell-based
How it was run: (§3)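 Prostate cancer cells grown in RPMI 1640 with 10% FBS at 37 °C, 5% CO2. Cells (1000–5000/well, by growth rate) were exposed to a range of concentrations for 96 h, in three to five replicates. Growth was read by SRB: TCA fixation, 0.4% SRB stain, absorbance at 540 nm.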

Liver [8] = experiment: Half life in mouse liver microsomes at […] by LC-MS analysis; assay type: ADME, Microsome; how it was run: as §2
PC-3 [9] = experiment: Resistance index, ratio of IC50 for human paclitaxel-resistant PC3 cells to IC50 for human PC3 cells; assay type: functional
How it was run: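 Ratio of SRB-assay IC50 values, paclitaxel-resistant PC-3-TxR over parental PC-3. Both lines grown in RPMI 1640 with 10% FBS and treated for 96 h, in three to five replicates. IC50 taken from absorbance at 540 nm by nonlinear regression.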

Liver microsomes [10] = experiment: Metabolic stability of the compound in human liver microsomes at 0.5 uM up to 90 mins by LC-MS analysis; assay type: ADME, Microsome
Liver microsomes [11] = experiment: Half life in rat liver microsomes at […] by LC-MS analysis; assay type: ADME, Microsome; how it was run: as §2
Liver [12] = experiment: Metabolic stability of the compound in dog liver microsomes at […] up to 90 mins by LC-MS analysis; assay type: ADME, Canis lupus familiaris, Microsome; how it was run: as §2
MDA-MB-435 [13] = experiment: Antiproliferative activity against human MDA-MB-435 cells expressing LCC6MDR1 by sulforhodamine B assay; assay type: functional, cell-based
DU-145 [14] = experiment: Resistance index, ratio of IC50 for human paclitaxel-resistant DU145 cells to IC50 for human DU145 cells; assay type: functional
How it was run: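 Ratio of SRB-assay IC50 values, paclitaxel-resistant DU145-TxR over parental DU145. Both lines grown in RPMI 1640 with 10% FBS and exposed to the compound for 96 h, in three to five replicates. Absorbance read at 540 nm after TCA fixation and SRB staining.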

MDA-MB-435 [15] = experiment: Antiproliferative activity against human MDA-MB-435 cells by sulforhodamine B assay; assay type: functional, cell-based
PC-3 [16] = experiment: Antiproliferative activity against human paclitaxel-resistant PC3 cells by sulforhodamine B assay; assay type: functional, cell-based; how it was run: as §3
MDA-MB-435 [17] = experiment: Resistance index, ratio of IC50 for human MDA-MB-435 cells expressing LCC6MDR1 to IC50 for human MDA-MB-435 cells; assay type: functional
DU-145 [18] = experiment: Antiproliferative activity against human DU145 cells by sulforhodamine B assay; assay type: functional, cell-based
Bos taurus [19] = organism: Bos taurus; experiment: Inhibition of bovine brain tubulin polymerization at 10 to 20 uM after 15 mins by spectrophotometric analysis; how it was run: as §1

Structure (SMILES) | inhibition (Bos taurus [1]) | IC50 (A-375) [nM] | IC50 (LNCaP) [nM] | IC50 (PC-3 [2]) [nM] | IC50 (DU-145 [3]) [nM] | IC50 (PPC-1) [nM] | IC50 [4] [nM] | also measured
COc1cc(C(=O)c2cn(C)c(-c3ccc(C)cc3)n2)cc(OC)c1OC | Dose-dependent effect | 30 | 30 | 40 | 30 | 30 | 40 | IC50 (DU-145 [5]): 52 nM; Stability (Liver microsomes [6]): Stable; IC50 (PC-3 [7]): 21 nM; t1/2 (Liver [8]): 5 min; Ratio IC50 (PC-3 [9]): 0.9; Stability (Liver microsomes [10]): Stable; t1/2 (Liver microsomes [11]): 10 min; Stability (Liver [12]): Stable; IC50 (MDA-MB-435 [13]): 67 nM; Ratio IC50 (DU-145 [14]): 1; IC50 (MDA-MB-435 [15]): 83 nM; IC50 (PC-3 [16]): 19 nM; Ratio IC50 (MDA-MB-435 [17]): 0.8
COc1ccc(S(=O)(=O)n2cc(C(=O)c3ccc(F)cc3)nc2-c2ccc(N(C)C)cc2)cc1 | Dose-dependent effect | 100 | 70 | 40 | 130 | 60 | 100 | –
COc1cc(C(=O)c2cc3ccc(Cl)cc3n2Cc2ccccc2)cc(OC)c1OC | Dose-dependent effect | > 10000 | > 10000 | > 10000 | > 10000 | > 10000 | > 10000 | –
COc1ccc2[nH]c(C(=O)c3cc(OC)c(OC)c(OC)c3)cc2c1 | Dose-dependent effect | 30 | 50 | 40 | 80 | 50 | 40 | –
COc1ccc2cc(C(=O)c3cc(OC)c(OC)c(OC)c3)n(S(=O)(=O)c3ccccc3)c2c1 | Dose-dependent effect | 8220 | > 10000 | 2660 | > 10000 | 1050 | > 10000 | –
COc1cc(C(=O)c2c[nH]c(-c3ccc(Cl)cc3)n2)cc(OC)c1O | Dose-dependent effect | 680 | 550 | 300 | 1000 | 580 | 500 | –
COc1ccc(-c2nc(C(=O)c3ccc(F)cc3)cn2C)cc1 | Dose-dependent effect | > 10000 | > 10000 | > 10000 | > 10000 | > 10000 | > 10000 | –
COc1cc(C(=O)c2cc3ccc(Cl)cc3n2C)cc(OC)c1OC | Dose-dependent effect | 6650 | 1040 | 3760 | > 10000 | 4330 | 8080 | –
COc1cc(C(=O)c2c[nH]c(-c3ccc4[nH]c(C(=O)c5cc(OC)c(OC)c(OC)c5)cc4c3)n2)cc(OC)c1OC | Dose-dependent effect | 1800 | 1070 | 2630 | 5920 | 4580 | 1700 | –
COc1cc(C(=O)c2c[nH]c(-c3ccc(C)cc3)n2)cc(OC)c1O | Dose-dependent effect | 110 | 130 | 130 | 170 | 110 | 120 | –
COc1cc(C(O)(c2nc3ccccc3s2)c2nc3ccccc3s2)cc(OC)c1OC | Dose-dependent effect | > 10000 | > 10000 | > 10000 | > 10000 | > 10000 | > 10000 | –
COc1cc(C(=O)c2cn(Cc3ccccc3)c(-c3ccc(C)cc3)n2)cc(OC)c1OC | Dose-dependent effect | 1060 | 680 | 470 | 1500 | 780 | 1170 | –
CC(=O)O[C@H]1C(=O)[C@@]2(C)[C@H]([C@H](OC(=O)c3ccccc3)[C@]3(O)C[C@H](OC(=O)[C@H](O)[C@@H](NC(=O)c4ccccc4)c4ccccc4)C(C)=C1C3(C)C)[C@]1(OC(C)=O)CO[C@@H]1C[C@@H]2O [PACLITAXEL] | – | – | – | – | – | – | – | IC50 (DU-145 [5]): > 3000 nM; IC50 (PC-3 [7]): 0.43 nM; IC50 (PC-3 [16]): 188 nM
COc1cc(C(=O)c2cc3cc(Cl)ccc3[nH]2)cc(OC)c1OC | Dose-dependent effect | 1470 | > 10000 | > 10000 | > 10000 | > 10000 | 2160 | –
COc1ccc2cc(C(=O)c3cc(OC)c(OC)c(OC)c3)[nH]c2c1 | Dose-dependent effect | > 10000 | > 10000 | > 10000 | > 10000 | > 10000 | > 10000 | –
COc1cc(C(=O)c2cc3ccc(F)cc3n2C)cc(OC)c1OC | Dose-dependent effect | 5870 | 1050 | > 10000 | > 10000 | 8300 | 7500 | –

More lines, main results first:

inhibition (Bos taurus [1]) | IC50 (A-375) [nM] | IC50 (LNCaP) [nM] | IC50 (PC-3 [2]) [nM] | IC50 (DU-145 [3]) [nM] | Structure (SMILES) | IC50 (PPC-1) [nM] | IC50 [4] [nM] | also measured
Dose-dependent effect | > 10000 | > 10000 | > 10000 | > 10000 | COc1cc(C(=O)c2nc3ccccc3[nH]2)cc(OC)c1OC | > 10000 | > 10000 | –
Dose-dependent effect | > 10000 | > 10000 | > 10000 | > 10000 | COc1cc(C(=O)c2cc3ccc(F)cc3[nH]2)cc(OC)c1OC | > 10000 | > 10000 | –
Dose-dependent effect | > 10000 | > 10000 | > 10000 | > 10000 | COc1cc(C(=O)c2nc3ccccc3o2)cc(OC)c1OC | > 10000 | > 10000 | –
Dose-dependent effect | > 10000 | > 10000 | > 10000 | > 10000 | COc1cc(C(=O)c2nc3ccccc3s2)cc(OC)c1OC | > 10000 | > 10000 | –
Dose-dependent effect | > 10000 | > 10000 | > 10000 | > 10000 | COc1cc(C(=O)c2cc3ccc(F)cc3n2S(=O)(=O)c2ccccc2)cc(OC)c1OC | > 10000 | > 10000 | –
Dose-dependent effect | > 10000 | > 10000 | > 10000 | > 10000 | COc1cc(C(=O)c2cc3ccc(C)cc3[nH]2)cc(OC)c1OC | > 10000 | > 10000 | –
Dose-dependent effect | > 10000 | > 10000 | > 10000 | > 10000 | COc1cc(C(=O)c2cc3ccc(Cl)cc3[nH]2)cc(OC)c1OC | > 10000 | > 10000 | –
Dose-dependent effect | 2210 | 8630 | 9160 | 3420 | COc1cc(C(=O)c2cc3cc(F)ccc3[nH]2)cc(OC)c1OC | 1000 | 2260 | –
Dose-dependent effect | 30 | 30 | 40 | 50 | COc1cc(C(=O)c2c[nH]c(-c3ccc(Br)cc3)n2)cc(OC)c1OC | 30 | 40 | IC50 (DU-145 [5]): 54 nM; IC50 (DU-145 [18]): 49 nM; IC50 (PC-3 [7]): 18 nM; Ratio IC50 (PC-3 [9]): 0.9; inhibition (Bos taurus [19]): Active; IC50 (MDA-MB-435 [13]): 79 nM; Ratio IC50 (DU-145 [14]): 1.1; IC50 (MDA-MB-435 [15]): 86 nM; IC50 (PC-3 [16]): 16 nM; Ratio IC50 (MDA-MB-435 [17]): 0.9
